We go through 6 compounds from ChEMBL document CHEMBL1127839, “In vitro photoinduced cytotoxicity and DNA binding properties of psoralen and coumarin conjugates of netropsin analogues: DNA sequence-directed alkylation and cross-link formation” (J Med Chem, 1994).

In series [1] the test system is Nucleic Acid. Description: Apparent binding constant was determined by ethidium displacement assay in calf thymus. As to conditions: Bos taurus. It is filed as nucleic-acid assay.
The subject of series [2] is Nucleic Acid. Description: Apparent binding constant was determined by ethidium displacement assay in pol (dA-dT). Format: nucleic-acid assay.
The subject of series [3] is Nucleic Acid. Description: Apparent binding constant was determined by ethidium displacement assay in coliphage T4 DNA. Format: nucleic-acid assay.
Series [4] has as its system Nucleic Acid. Kind of series: Apparent binding constant was determined by ethidium displacement assay in poly (dG-dC). It is filed as nucleic-acid assay.
A short description of series [5]: Dose to produce photoinduced DNA cross-link formation on isolated DNA.
Series [6] deals with Panel leukemia (Carcinoma cell lines). Description: In vitro photocytotoxicity is evaluated against human chronic myeloid leukemia cells grown in culture irradiated at 366 nM. Format: functional, cell-based. As to conditions: light or radiation study. In a few lines:
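K562 cells in RPMI 1640 with 10% FCS and 2 mM glutamine were exposed to drug at 0.01-100 μM final for 1 h at 37 °C in the dark. They were washed, then irradiated in PBS for 2 min at 366 nm (420 μW/cm², 5 cm, no filters). Cells were plated at 8 wells per sample and grown 4-5 days in the dark. Readout was MTT at 550 nm; IC50 was taken from the dose-response curve.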

Series [7] shares this test system. Kind of series: In vitro photocytotoxicity is evaluated against human chronic myeloid leukemia cells grown in culture under the dark conditions. Format: functional, cell-based. In a few lines: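 Human chronic myeloid leukemia K562 cells were given a 1 h drug exposure (0.01-100 μM final, from DMSO stocks) at 37 °C in the dark, then washed, with no UV irradiation. Cells were cultured 4-5 days in the dark in 96-well plates, 8 wells per sample. MTT was added for 5 h and formazan dissolved in DMSO was read at 550 nm. IC50 was taken from the dose-response curve.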

The nature of series [8]: Dose to produce […] on isolated DNA; no DNA cross-links.

With `Cn1cc(NC(=O)c2cc(NC(=O)c3cc(NC=O)cn3C)cn2C)cc1C(=O)NCCC(=N)N`, the Binding constant worked out at 770000 M⁻¹ in the series with Nucleic Acid [1], 3.48e+07 M⁻¹ in the series with Nucleic Acid [2], 650000 M⁻¹ with Nucleic Acid [3] and 200000 M⁻¹ in the series on Nucleic Acid [4].

In series [5], `CN(C)CCNC(=O)c1cc(NC(=O)c2cc(NC(=O)CCCCOc3c4occc4cc4ccc(=O)oc34)cn2C)cn1C` registered an XL50 of 0.005 µM. The Binding constant in the series with Nucleic Acid [1] is 550000 M⁻¹; with Nucleic Acid [2], 290000 M⁻¹; in the series on Nucleic Acid [3], 660000 M⁻¹; in the series on Nucleic Acid [4], 90000 M⁻¹. The values for the IC50 in series [6] and in series [7] were 0.3 µM and > 100 µM, respectively.

On to `CN(C)CCNC(=O)c1nc(NC(=O)c2nc(NC(=O)CCCCOc3ccc4ccc(=O)oc4c3)cn2C)cn1C`, for which the XL50 result in series [8] is on record as “No DNA crosslinks”. Also, the Binding constant was 100000 M⁻¹ with Nucleic Acid [1], 110000 M⁻¹ with Nucleic Acid [2], 100000 M⁻¹ in the series on Nucleic Acid [3] and 140000 M⁻¹ in the series with Nucleic Acid [4]. Moreover, the results for the IC50 in series [6] and in series [7] were 40 µM and > 100 µM, respectively.

As for `CN(C)CCNC(=O)c1cc(NC(=O)c2cc(NC(=O)CCCCOc3ccc4ccc(=O)oc4c3)cn2C)cn1C`, in series [8], the XL50 result is recorded as “No DNA crosslinks”. For the same compound, the Binding constant with Nucleic Acid [1] stood at 170000 M⁻¹; in the series with Nucleic Acid [2], 3.5e+06 M⁻¹; with Nucleic Acid [3] it was 120000 M⁻¹; with Nucleic Acid [4], 110000 M⁻¹. In addition, the IC50 in series [6] is 75 µM; in series [7] it was > 100 µM.

In series [5], `CN(C)CCNC(=O)c1nc(NC(=O)c2nc(NC(=O)CCCCOc3c4occc4cc4ccc(=O)oc34)cn2C)cn1C` gave an XL50 of 1.6 µM. The Binding constant with Nucleic Acid [1] worked out at 40000 M⁻¹; with Nucleic Acid [2], 90000 M⁻¹; with Nucleic Acid [3], 270000 M⁻¹; with Nucleic Acid [4] it was 210000 M⁻¹. In addition, the half-maximal inhibitory concentration (IC50) in series [6] is 4.5 µM; in series [7], 55 µM.

In the case of `COc1c2occc2cc2ccc(=O)oc12` [METHOXSALEN], the XL50 in series [5] is 18 µM. Further, the Binding constant with Nucleic Acid [1] turned out to be 48000 M⁻¹; in the series on Nucleic Acid [2], 17000 M⁻¹; in the series with Nucleic Acid [3], 14000 M⁻¹; in the series with Nucleic Acid [4], 25000 M⁻¹. Moreover, the figures for the IC50 in series [6] and in series [7] were 100 µM and > 100 µM, respectively.

As a reminder, the IC50 is the concentration at which inhibition is half-maximal. A high value points to a need for much substance.
